Shown are actives, neighbours in structure and some others; about 4.4% of the full set was active somewhere.
HSF-1 act: increases HSF-1 driven luciferase reporter signal. NIH3T3-HGL HSF-1 luciferase reporter, MG132, 8 h; 100% = twice DMSO control signal. activation, % at 9 µM. 1.7% of 300,000 active. AID 504408;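 active means mean replicate activation of at least 50% with a set share of replicates each reaching 50%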;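 further: 0% = median of the neutral control wells and 100% = twice that signal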
HIF activator: HIF pathway transcriptional activation; U2OS HRE-luciferase reporter, luminescence; normalized: DMSO 0%, desferrioxamine 100%; activation, % at 7.5 µM (by protocol); 0.32% of 300,000 active;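 active means mean activation of at least 10% of the iron chelator positive control signal, with at least half of replicates also reaching 10%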
HSF1 inhib: HSF1 inhibition | NIH3T3-HGL HSE-luciferase, MG132-induced, luminescence 8 h; stronger effect = lower value | activity change, negative = inhibition, % at 7.5 µM (by protocol) | 0.77% of 300,000 active;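 active means more than half of replicate wells show activity change below -50%, luminescence cut by over half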;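 further: luciferase reports HSF-1 transcriptional activity via heat shock element; 0% = median of DMSO wells and -100% = zero luminescence signal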
Calb FLC: affects C. albicans growth with fluconazole. 0.57% of 300,000 active. growth inhibition, % (no concentration beside the values). C. albicans CaCi-2 + fluconazole, Alamar Blue growth, 48 h. AID 1979;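 active means growth inhibition above about 58% in most replicates, limit read from the data, passing the limit was not always enough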;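 further: all wells also contain fluconazole at 8 µg/ml as a sub-toxic cotreatment; 0% = median of DMSO wells and 100% = median of geldanamycin control wells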
T cruzi repl: T. cruzi replication inhibition; T. cruzi beta-gal in NIH3T3, luminescence, 90 h; inhibition, % (concentration not given with the values); 1.4% of 300,000 active;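 active means mean inhibition across valid replicates above about 55%, limit read from the data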;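 further: signal also drops with host cell toxicity which is not excluded here; 0% = plate median of DMSO wells and 100% = zero luminescence signal; higher percent means less beta-gal luminescence so fewer parasites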
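System: NIH/3T3 fibroblasts plus reporter T. cruzi. Medium: DMEM plus 2% FBS. Probe or stimulus: 5000 reporter trypomastigotes per well. Compound: single 50 nL compound addition per well in DMSO. Incubation: co-culture of at least 90 h after 3 h attachment. Detection: GalScreen β-gal luminescence, detergent lysis, 60 min. Evaluation: parasite load inhibition, %.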
The depositor's hits bear a star; ? = inconclusive; . = no result shown.

SMILES	HSF-1 act	HIF activator	HSF1 inhib	Calb FLC	T cruzi repl
COC(=O)Cc1ccc(NC(=S)N2CCN(c3cc(Cl)ccc3C)CC2)cc1	0.7	-0.5	-7.7	-1.7	1.4
CCn1c(=NC(=O)CS(=O)(=O)c2ccccc2)sc2cccc(OC)c21	13.6	0.6	-4.6	-1.2	57.6*
Oc1ccc(Br)cc1CNc1cccc2cccnc12	18.9	0.2	16.2	-3.7	5.0
C/C(=C/c1ccccc1)C(=O)N1CCC(C)CC1	-2.1	1.1	4.2	10.1	8.8
COc1ccc(C2C(C(=O)c3ccco3)=C(O)C(=O)N2CCCn2ccnc2)c(OC)c1 (stereo unspecified)	-11.7	2.4	0.1	1.0	-24.3
CC(C)(C)c1ccc(/C=C(\c2nc3ccccc3[nH]2)S(=O)(=O)c2ccccc2)cc1	57.1*	2.9	60.2	-1.7	56.5*
N#C/C(=C\c1ccco1)c1nc2ccccc2s1	80.0*	1.9	20.2	3.5	-8.4
Fc1ccc(N2CCN(Cc3c[nH]c4ccccc34)CC2)cc1	8.5	-0.4	-0.2	-16.9	73.2*
CCCCN(C1CCS(=O)(=O)C1)S(=O)(=O)c1ccc(OC)cc1 (stereo unspecified)	-2.8	-51.4	-5.2	11.5	-7.0
COc1ccc(/C=C/c2onc(C)c2S(=O)(=O)N2CCC(C(=O)N3CCC(C)CC3)CC2)cc1	9.6	0.1	8.7	1.4	23.4
Cc1cccc2c1Sc1ccc(Cl)cc1CC2N1CCNCC1 (stereo unspecified)	-5.2	0.6	2.6	67.1	63.4*
C=CCn1cccc(C(=O)Nc2ccc(C)cc2)c1=O	56.2*	-23.1	19.3	-121.1	2.1
Cc1ccc(NC(=O)C(C)N=C2NS(=O)(=O)c3ccccc32)cc1F (stereo unspecified)	29.3	2.2	25.8	15.1	1.0
CN(NC1OC(=O)c2ccccc21)c1ccc(C(F)(F)F)cc1[N+](=O)[O-] (stereo unspecified)	-69.3	-0.9	-59.2*	-5.1	3.4
CN(Cc1nc(-c2cccs2)no1)CC1(N2CCOCC2)CCCCC1	-6.3	-0.4	-9.1	-2.0	4.2
COc1ccccc1N1CCN(C(=O)Cn2c(=O)oc3cc(S(=O)(=O)N4CCCC4)ccc32)CC1	5.3	0.0	-4.5	-3.3	-5.2
CN1CCN(C(=S)c2cn(Cc3ccc(F)cc3)c3ccccc23)CC1	24.3	-0.1	14.8	121.2*	-0.8
CC(C)c1ccc(N(CC(=O)NCc2ccco2)C(=O)CCC(=O)Nc2ccccn2)cc1	3.5	-1.4	13.9	26.0	-7.5
NS(=O)(=O)c1cc([N+](=O)[O-])ccc1NCc1cccnc1	-15.1	0.1	1.2	-7.4	-7.4
CCC(C)(C)n1nnnc1C(c1cccnc1)N1CCN(c2cccc(C(F)(F)F)c2)CC1 (stereo unspecified)	-1.6	-0.9	-2.4	-1.5	61.6*
NC(=O)C1(N2CCCCC2)CCN(c2nc(-c3ccc(Br)cc3)cs2)CC1	19.5	-0.4	8.4	-1.0	60.2*
Clc1ccc(CSc2nnc(CNc3cccc(Cl)c3)o2)cc1	-8.9	0.1	3.4	39.4	49.3
Cc1ccc(NC(=O)c2cc(C)n(-c3ccccc3)c2C)cc1	-83.2	-3.6	-81.5*	15.4	1.5
C=CCNC(=O)CSc1nnc(C(CC)N(C)C)n1C1CCCCC1 (stereo unspecified)	67.3*	-0.2	25.3	-6.6	0.6
CCc1nnc(NC(=O)CCC(=O)Nc2ccc(OC)cc2OC)s1	0.7	0.0	-1.8	3.7	-0.1
SMILES	HSF-1 act	HIF activator	HSF1 inhib	Calb FLC	T cruzi repl
CN(C(=O)COC(=O)CN1C(=O)C2CC=CCC2C1=O)c1ccccc1 (stereo unspecified)	-7.8	-0.6	4.6	-4.0	-6.6
CCN1C(=O)C(=Cc2cccc(OC)c2Oc2ccc([N+](=O)[O-])cc2[N+](=O)[O-])SC1=S	-1.4	0.3	2.6	4.5	15.0
COc1ccc(NC(=O)c2c(NC(=O)CNCc3ccco3)sc3c2CCC3)cc1	8.0	-0.2	8.1	2.3	20.8
Cc1noc(C)c1S(=O)(=O)N(CC(=O)NC1CCC(C)CC1)c1ccc(C(C)C)cc1 (stereo unspecified)	19.3	0.3	0.1	-1.9	38.6
CCN(CC)C(=O)CSc1nc(C)cc(C)n1	26.2	-0.1	8.9	10.1	-9.7
CCC(=O)Nc1cccc(-n2nnnc2SCC(=O)c2ccc(C)c(C)c2)c1	33.4	1.2	28.5	-40.1	26.3
COc1ccccc1C(=O)N/C(=C\c1cn(S(=O)(=O)N(C)C)c2ccccc12)C(=O)NCCN1CCOCC1	-82.8	-0.3	-79.9*	39.1	5.9
CCN1CCN(C(=O)c2ccccc2N(Cc2ccccc2)S(=O)(=O)c2ccc(C)cc2)CC1	-0.6	-0.5	-5.4	-11.5	4.5
O=C(c1ccc2oc(CCCc3ccccc3)nc2c1)N1CCCC1	86.8*	5.5	46.0	-9.0	-0.4
O=C(/C=C/c1ccc(F)cc1)NC(=S)NNC(=O)c1cnccn1	11.8	-0.5	0.1	-2.9	?
C1CCC(OCCN2CCN(CCOC3CCCCC3)CC2)CC1	10.3	.	0.4	0.6	55.1*
COCCN1Cc2cccc(C(=O)Nc3ccc(C)cc3)c2C1=O	18.6	0.1	3.0	-1.3	10.6
CC(C)(C)C1CCc2sc(C(=O)NNC(=O)CCl)cc2C1 (stereo unspecified)	23.8	1.5	12.6	2.9	67.2*
CCOc1ccc(NC(=O)c2sc3nc(N4CCOCC4)c4c(c3c2N)CC(C)(C)OC4)cc1	-4.1	-1.1	-7.8	2.3	1.1
CCCCCCCC[n+]1cccc2c3ccccc3ccc21	-12.0	-1.4	-18.4	102.0*	67.8*
CNC(=O)NC(=O)COC(=O)c1n[nH]c2ccccc12	15.1	-0.1	7.9	-9.0	10.8
Cc1cc(-c2ccccc2C(=O)NC2CCCCC2)on1	8.1	-0.4	-3.6	0.3	-1.8
CCOC(=O)C1(Cc2ccc(OC)cc2)CCN(C(=O)CN2CCCCC2=O)CC1	-7.4	0.4	6.0	-14.2	-3.9
Cc1ccccc1C(=O)N1N=C(c2ccc(NS(C)(=O)=O)cc2)CC1c1cccs1 (stereo unspecified)	-6.8	-0.2	-1.3	-8.1	1.1
COc1ccc(C2=NOC(Cn3nc(C(=O)O)cc3-c3ccccc3)C2)cc1 (stereo unspecified)	-6.0	0.2	-2.0	-6.4	5.3
NC(=O)C1CCN(C(=O)CCSCc2ccc(Cl)c(Cl)c2)CC1	14.9	0.4	1.8	9.5	-9.3
Cc1cccc(-n2ncc3c(N(C)Cc4ccccc4)ncnc32)c1	60.8*	3.9	44.9	-9.9	5.2
CC(C)c1nnc(NC(=O)c2nc(S(=O)(=O)Cc3ccccc3F)ncc2Cl)s1	-82.2	0.1	-80.4*	1.5	-23.7
CCN(CC)c1ccc(/C=C/c2cccc[n+]2C)c(OC)c1	-0.7	3.7	-5.1	77.5*	65.6*
Cn1cccc1C(=O)OCC(=O)N1c2ccccc2NC(=O)C1(C)C	-7.6	-0.2	-2.2	5.1	-4.2
COc1ccc(N2CC(O)(c3ccc(OC(F)F)cc3)[N+]3=C2CCCC3)cc1 (stereo unspecified)	5.6	-0.5	-0.5	-6.2	19.1
